Data taken from ChEMBL document CHEMBL4028811, “Discovery of 2-substituted 1H-benzo[d]immidazole-4-carboxamide derivatives as novel poly(ADP-ribose)polymerase-1 inhibitors with in vivo anti-tumor activity” (Eur J Med Chem, 2017).
Values belong to the compound of their own block, whether it stands above or below them.

Assays:
[1] = biological target: T1, Poly [ADP-ribose] polymerase 1 (Homo sapiens, UniProt P09874); test: Inhibition of recombinant human PARP1 expressed in Escherichia coli BL21(DE3) using histone as substrate measured after 1 hr in presence of biotinylated NAD+ by ELISA
[2] = biological target: T1, Poly [ADP-ribose] polymerase 1; test: Inhibition of PARP1 in human MX1 cells assessed as potentiation of temozolomide-induced cytotoxicity at 10 uM after 72 hrs by MTT assay relative to temozolomide alone; assay type: cell-based
Procedure, shortened: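 MX-1 cells seeded at 2000/well and exposed for 72 h to TMZ (0–0.5 mmol/L) with or without PARP inhibitor fixed at 10 μmol/L. Survival read by MTT. PF50 = IC50 of TMZ alone / IC50 of TMZ + inhibitor.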

Homo sapiens = organism: Homo sapiens; test: Selectivity ratio of IC50 for recombinant human PARP2 to IC50 for recombinant human PARP1
Procedure, shortened: (§1)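 Human recombinant PARP2 (and PARP1) expressed and purified, inhibition measured by ELISA, with AZD2281 as positive control. IC50 from concentration–response fitting.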

[3] = biological target: Poly [ADP-ribose] polymerase 2 (Homo sapiens, UniProt Q9UGN5); test: Inhibition of recombinant human PARP2 expressed in Escherichia coli BL21(DE3) using histone as substrate measured after 1 hr in presence of biotinylated NAD+ by ELISA; procedure, shortened: as §1
Mus musculus [4] = test: Toxicity in BALB/c mouse assessed as change in body weight at 50 mg/kg, po administered once daily via gavage for 10 days measured twice every week up to 11 days (reference value: 5.32 g); assay type: organism-based; conditions: in vivo
Procedure, shortened: (§2)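 Female athymic BALB/c nude mice, 8–10 weeks old, implanted s.c. with 1×10^6 MX-1 cells in 0.1 mL PBS. Day 6: grouped at 6/group, tumors 100–300 mm³. Oral gavage once daily. TMZ 50 mg/kg/day for 5 days; single-agent test compound 50 mg/kg/day for 10 days; combinations both orally for 5 days. Body weight and tumor volume measured twice weekly; euthanized day 11.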

MX1 [5] = test: Anti-tumor activity against human MX1 cells xenografted in BALB/c mouse assessed as tumor growth inhibition at 25 mg/kg, po administered once daily via gavage for 5 days measured after 11 days in presence of temozolomide relative to control; assay type: functional; procedure, shortened: as §2
MX1 [6] = test: Anti-tumor activity against human MX1 cells xenografted in BALB/c mouse assessed as tumor growth inhibition at 25 mg/kg, po administered once daily via gavage for 5 days measured after 11 days in presence of temozolomide relative to temozolomide; assay type: functional; procedure, shortened: as §2
MX1 [7] = test: Anti-tumor activity against human MX1 cells xenografted in BALB/c mouse assessed as tumor weight at 50 mg/kg, po administered once daily via gavage for 5 days measured after 11 days in presence of temozolomide (reference value: 4.09 +/- 0.64 g); assay type: functional; procedure, shortened: as §2
Mus musculus [8] = test: Toxicity in BALB/c mouse assessed as change in body weight at 25 mg/kg, po administered once daily via gavage for 5 days in presence of temozolomide measured twice every week up to 11 days (reference value: 5.32 g); assay type: organism-based; conditions: in vivo; procedure, shortened: as §2
Mus musculus [9] = test: Toxicity in BALB/c mouse assessed as change in body weight at 50 mg/kg, po administered once daily via gavage for 5 days in presence of temozolomide measured twice every week up to 11 days (reference value: 5.32 g); assay type: organism-based; conditions: in vivo; procedure, shortened: as §2
MX1 [10] = test: Anti-tumor activity against human MX1 cells xenografted in BALB/c mouse assessed as tumor weight at 25 mg/kg, po administered once daily via gavage for 5 days measured after 11 days in presence of temozolomide (reference value: 4.09 +/- 0.64 g); assay type: functional; procedure, shortened: as §2
MX1 [11] = test: Anti-tumor activity against human MX1 cells xenografted in BALB/c mouse assessed as tumor growth inhibition at 50 mg/kg, po administered once daily via gavage for 5 days measured after 11 days in presence of temozolomide relative to temozolomide; assay type: functional; procedure, shortened: as §2
MX1 [12] = test: Anti-tumor activity against human MX1 cells xenografted in BALB/c mouse assessed as tumor growth inhibition at 50 mg/kg, po administered once daily via gavage for 10 days measured after 11 days relative to control; assay type: functional; procedure, shortened: as §2
MX1 [13] = test: Anti-tumor activity against human MX1 cells xenografted in BALB/c mouse assessed as tumor weight at 50 mg/kg, po administered once daily via gavage for 10 days measured after 11 days (reference value: 4.09 +/- 0.64 g); assay type: functional; procedure, shortened: as §2
MX1 [14] = test: Anti-tumor activity against human MX1 cells xenografted in BALB/c mouse assessed as tumor growth inhibition at 50 mg/kg, po administered once daily via gavage for 5 days measured after 11 days in presence of temozolomide relative to control; assay type: functional; procedure, shortened: as §2
[15] = biological target: T1, Poly [ADP-ribose] polymerase 1; test: Inhibition of recombinant human PARP1 expressed in Escherichia coli BL21(DE3) using sheared DNA as substrate measured after 1 hr in presence of NAD+
[16] = Mus musculus, MX1, po, read-out: TGI

Chain of Poly [ADP-ribose] polymerase 2 (Q9UGN5 whole entry): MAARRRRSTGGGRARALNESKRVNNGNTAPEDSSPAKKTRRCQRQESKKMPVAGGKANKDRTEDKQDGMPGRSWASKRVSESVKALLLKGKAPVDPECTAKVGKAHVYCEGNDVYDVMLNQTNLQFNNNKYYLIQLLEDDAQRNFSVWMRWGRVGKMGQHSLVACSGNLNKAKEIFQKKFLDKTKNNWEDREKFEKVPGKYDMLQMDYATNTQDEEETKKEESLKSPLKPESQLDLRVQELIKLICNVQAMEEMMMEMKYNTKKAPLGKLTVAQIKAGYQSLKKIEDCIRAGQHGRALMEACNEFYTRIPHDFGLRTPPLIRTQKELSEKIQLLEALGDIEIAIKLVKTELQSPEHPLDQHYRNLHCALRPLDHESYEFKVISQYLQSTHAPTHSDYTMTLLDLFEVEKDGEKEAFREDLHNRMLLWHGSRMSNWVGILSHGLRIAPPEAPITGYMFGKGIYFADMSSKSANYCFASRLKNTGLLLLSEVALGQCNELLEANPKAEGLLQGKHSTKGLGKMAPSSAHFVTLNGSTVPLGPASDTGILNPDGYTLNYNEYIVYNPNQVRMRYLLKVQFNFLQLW
T1 sequence (P09874 whole entry): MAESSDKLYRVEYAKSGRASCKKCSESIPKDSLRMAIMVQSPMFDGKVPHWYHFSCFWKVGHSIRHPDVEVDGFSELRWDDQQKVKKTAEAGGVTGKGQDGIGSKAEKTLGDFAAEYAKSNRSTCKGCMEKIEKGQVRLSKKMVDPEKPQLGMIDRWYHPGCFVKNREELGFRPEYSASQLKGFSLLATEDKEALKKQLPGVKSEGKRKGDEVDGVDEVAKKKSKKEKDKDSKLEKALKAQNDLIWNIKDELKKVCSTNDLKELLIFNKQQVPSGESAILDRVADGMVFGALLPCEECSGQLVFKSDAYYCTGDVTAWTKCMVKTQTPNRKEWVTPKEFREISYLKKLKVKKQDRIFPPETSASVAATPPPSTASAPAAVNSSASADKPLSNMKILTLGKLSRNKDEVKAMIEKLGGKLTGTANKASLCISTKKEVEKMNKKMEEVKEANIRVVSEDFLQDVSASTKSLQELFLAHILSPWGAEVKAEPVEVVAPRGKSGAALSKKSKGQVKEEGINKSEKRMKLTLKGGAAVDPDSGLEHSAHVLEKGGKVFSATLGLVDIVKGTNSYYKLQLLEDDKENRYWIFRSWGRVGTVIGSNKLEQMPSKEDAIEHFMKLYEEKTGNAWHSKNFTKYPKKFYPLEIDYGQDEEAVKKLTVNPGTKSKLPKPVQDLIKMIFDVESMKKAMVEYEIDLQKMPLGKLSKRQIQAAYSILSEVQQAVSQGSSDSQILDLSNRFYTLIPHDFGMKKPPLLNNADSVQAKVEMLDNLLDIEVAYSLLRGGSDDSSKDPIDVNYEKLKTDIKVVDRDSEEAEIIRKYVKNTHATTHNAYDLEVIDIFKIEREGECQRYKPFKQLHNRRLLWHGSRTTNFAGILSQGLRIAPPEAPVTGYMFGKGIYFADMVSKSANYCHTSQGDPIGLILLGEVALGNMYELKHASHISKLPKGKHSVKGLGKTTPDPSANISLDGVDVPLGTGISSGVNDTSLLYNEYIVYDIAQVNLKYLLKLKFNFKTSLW

Structure (SMILES): CCCNC1CCN(C(=O)c2nc3c(C(N)=O)cccc3[nH]2)C1 (stereo unspecified)
PF50 [2]: 1.54
Ratio IC50 (Homo sapiens): < 10
IC50 [1]: 79 nM
IC50 [3]: 75 nM

Structure (SMILES): CC[C@H]1CN(C(=O)c2nc3c(C(N)=O)cccc3[nH]2)CCN1C(=O)OC(C)(C)C
IC50 [1]: 100 nM

Structure (SMILES): CC(C)CN1CCN(C(=O)c2nc3c(C(N)=O)cccc3[nH]2)CC1
IC50 [1]: 81 nM

Structure (SMILES): CC(C)(C)OC(=O)NC1CCN(C(=O)c2nc3c(C(N)=O)cccc3[nH]2)C1 (stereo unspecified)
IC50 [1]: 857 nM

Structure (SMILES): NC(=O)c1cccc2[nH]c(C(=O)N3CCC(NC4CCCCC4)C3)nc12 (stereo unspecified)
PF50 [2]: 4.17
Ratio IC50 (Homo sapiens): < 10
IC50 [1]: 75 nM
IC50 [3]: 91 nM

Structure (SMILES): NC(=O)c1cccc2[nH]c(C(=O)NC3CCN(CC4CC4)CC3)nc12
PF50 [2]: 3.53
Ratio IC50 (Homo sapiens): < 10
IC50 [1]: 108 nM
IC50 [3]: 130 nM

Structure (SMILES): CCC(=O)NC1CCN(C(=O)c2nc3c(C(N)=O)cccc3[nH]2)C1 (stereo unspecified)
IC50 [1]: 83 nM

Structure (SMILES): CC(C)(C)OC(=O)N1CCC(NC(=O)c2nc3c(C(N)=O)cccc3[nH]2)CC1
IC50 [1]: 644 nM

Structure (SMILES): CC(C)(C)OC(=O)N1CCC(N2CCC(NC(=O)c3nc4c(C(N)=O)cccc4[nH]3)CC2)CC1
IC50 [1]: 868 nM

Structure (SMILES): CC[C@@H]1CN(C(=O)c2nc3c(C(N)=O)cccc3[nH]2)CCN1
IC50 [1]: > 100 nM

Structure (SMILES): NC(=O)c1cccc2[nH]c(C(=O)NC3CCN(C4CCNCC4)CC3)nc12
IC50 [1]: 316 nM

Structure (SMILES): NC(=O)c1cccc2[nH]c(C(=O)NC3CCCN(C4CCNCC4)C3)nc12 (stereo unspecified)
IC50 [15]: 793 nM

Structure (SMILES): NC(=O)c1cccc2[nH]c(C(=O)NC3CCCNC3)nc12 (stereo unspecified)
IC50 [15]: 199 nM

Structure (SMILES): CC(C)(C)OC(=O)N1CCC(N2CCCC(NC(=O)c3nc4c(C(N)=O)cccc4[nH]3)C2)CC1 (stereo unspecified)
IC50 [15]: 818 nM

Structure (SMILES): CC(C)(C)OC(=O)N1CCC(NC(=O)c2nc3c(C(N)=O)cccc3[nH]2)C1 (stereo unspecified)
IC50 [15]: 1810 nM

Structure (SMILES): NC(=O)c1cccc2[nH]c(C(=O)NC3CN4CCC3CC4)nc12 (stereo unspecified)
IC50 [1]: > 100 nM

Structure (SMILES): CCC(CC)N1CCN(C(=O)c2nc3c(C(N)=O)cc(F)cc3[nH]2)CC1=O
IC50 [1]: 88 nM

Structure (SMILES): CC(C)(C)OC(=O)N1CCC(NC2CCN(C(=O)c3nc4c(C(N)=O)cccc4[nH]3)C2)CC1 (stereo unspecified)
IC50 [1]: 1190 nM

Structure (SMILES): CC(C)(C)OC(=O)NC1CCN(C(=O)c2nc3c(C(N)=O)cc(F)cc3[nH]2)C1 (stereo unspecified)
IC50 [1]: > 100 nM

Structure (SMILES): CCC(CC)N1CCC(NC(=O)c2nc3c(C(N)=O)cccc3[nH]2)CC1
IC50 [1]: 302 nM

More lines, in order of falling IC50 [1], values ahead:

IC50 [1]: 70 nM
Structure (SMILES): NC(=O)c1cccc2[nH]c(C(=O)N3CCC(NC4CCCCC4)CC3)nc12

IC50 [1]: 64 nM
Structure (SMILES): CC(C)N1CCC(NC(=O)c2nc3c(C(N)=O)cccc3[nH]2)CC1

IC50 [1]: 60 nM
Structure (SMILES): NC(=O)c1cccc2[nH]c(C(=O)N3CCC(NC4CCNCC4)C3)nc12 (stereo unspecified)

IC50 [1]: 41 nM
Structure (SMILES): CC(C)(C)CN1CCC(NC(=O)c2nc3c(C(N)=O)cccc3[nH]2)CC1

Ratio IC50 (Homo sapiens): < 10
IC50 [1]: 37 nM
IC50 [3]: 38 nM
Structure (SMILES): NC(=O)c1cc(F)cc2[nH]c(C(=O)N3CCC(NC4CCCCC4)C3)nc12 (stereo unspecified)
PF50 [2]: 1.71

IC50 [1]: 19 nM
Structure (SMILES): CC[C@H]1CN(C(=O)c2nc3c(C(N)=O)cccc3[nH]2)CCN1

Ratio IC50 (Homo sapiens): < 10
IC50 [1]: 17 nM
IC50 [3]: 74 nM
Structure (SMILES): CC(C)(C)CN1CCC(NC(=O)c2nc3c(C(N)=O)cc(F)cc3[nH]2)CC1
PF50 [2]: 7.1
Activity (Mus musculus [4]): 5 g
T/C (MX1 [5]): 36%
inhibition in vivo at 25 mg/kg (MX1 [5]; [16]): 64%
T/C (MX1 [6]): 94%
inhibition in vivo at 25 mg/kg (MX1 [6]; [16]): 6%
Activity (MX1 [7]): 0.5 g
Activity (Mus musculus [8]): 0.23 g
Activity (Mus musculus [9]): -0.79 g
Activity (MX1 [10]): 1.47 g
T/C (MX1 [11]): 32%
inhibition in vivo at 50 mg/kg (MX1 [11]; [16]): 68%
T/C (MX1 [12]): 91%
inhibition in vivo at 50 mg/kg (MX1 [12]; [16]): 9%
Activity (MX1 [13]): 3.73 g
T/C (MX1 [14]): 12%
inhibition in vivo at 50 mg/kg (MX1 [14]; [16]): 88%

Ratio IC50 (Homo sapiens): < 10
IC50 [1]: 15 nM
IC50 [3]: 48 nM
Structure (SMILES): NC(=O)c1cccc2[nH]c(C(=O)N3CCC(N)C3)nc12 (stereo unspecified)
PF50 [2]: 1.98

Ratio IC50 (Homo sapiens): < 10
IC50 [1]: 7.54 nM
IC50 [3]: 34 nM
Structure (SMILES): NC(=O)c1cc(F)cc2[nH]c(C(=O)N3CCC(NC4CCCCC4)CC3)nc12
PF50 [2]: 0.71
